Activity calls are given as the source filed them. The rule behind the calls is not given here.
Columns and labels:
SW-1736 = assay: Cytotoxicity against human SW1736 cells after 96 hrs by SRB assay; assay type: functional, cell-based; conditions: SW-1736, 96 h
Method in brief: (§1)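 Monolayer cultures in RPMI 1640 with 10% heat-inactivated FBS and streptomycin/penicillin, 37 °C, 5% CO₂. Cells seeded day 0 at densities giving exponential growth, exposed day 1 to 0.001–10 μM, SRB read day 5 (96 h exposure); surviving cells as percentage of untreated controls, IC₅₀ taken from dose–response curves. Three independent experiments for some compounds, two for others.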

SW480 = assay: Cytotoxicity against human SW480 cells after 96 hrs by SRB assay; assay type: functional, cell-based; conditions: SW480, 96 h; method in brief: as §1
A2780 [1] = assay: Induction of apoptosis in human A2780 cells assessed as increase in cleaved/activated form of caspase 3 at 1 uM after 24 hrs by Western blot analysis; assay type: functional, cell-based
Method in brief: (§2)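 Cells treated 24 h at 1 μM, then rinsed in PBS and lysed in RIPA buffer with protease inhibitors. 40 μg protein per lane on SDS–PAGE, blotted to nitrocellulose, blocked in 5% milk/PBST, probed 2 h with mouse monoclonals against caspase-3, PARP and actin (loading control). HRP secondary, ECL detection, compared with untreated control.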

[2] = Inhibition of tubulin polymerization at 3 uM; conditions: TDE = time-dependent effect
Method in brief: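 Commercial fluorescence-based tubulin polymerization kit, run as the manufacturer directs, compounds at 3 μM. Polymerization followed as RFU at excitation 360 nm, emission 465 nm. Three independent experiments.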

[3] = Induction of apoptosis in human WW070327 cells assessed as increase in cleaved/activated form of caspase 3 at 1 uM after 24 hrs by Western blot analysis; assay type: cell-based; conditions: ww070327, 24 h; method in brief: as §2
HL-60 [4] = assay: Induction of apoptosis in human HL60 cells at 10 uM after 15 hrs by TUNEL assay; assay type: functional
Method in brief: (§3)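 TUNEL with fluorescein-tagged nucleotides labelling 3'-OH DNA ends, on HL-60 and 518A2 cells exposed to 10 μM for 15 h. Apoptotic cells were counted as green fluorescent spots under fluorescence microscopy and related to total cell number.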

FaDu = assay: Cytotoxicity against human FADU cells after 96 hrs by SRB assay; assay type: functional, cell-based; method in brief: as §1
DLD-1 [5] = assay: Induction of apoptosis in human DLD1 cells assessed as PARP cleavage at 1 uM after 24 hrs by Western blot analysis; assay type: functional, cell-based; method in brief: as §2
DLD-1 [6] = assay: Cytotoxicity against human DLD1 cells after 96 hrs by SRB assay; assay type: functional, cell-based; conditions: DLD-1, 96 h; method in brief: as §1
A-431 [7] = assay: Cytotoxicity against human A431 cells after 96 hrs by SRB assay; assay type: functional, cell-based; conditions: A-431, 96 h; method in brief: as §1
A2780 [8] = assay: Induction of apoptosis in human A2780 cells assessed as PARP cleavage at 1 uM after 24 hrs by Western blot analysis; assay type: functional, cell-based; method in brief: as §2
[9] = Cytotoxicity against human 2102EP cells after 96 hrs by SRB assay; assay type: functional, cell-based; method in brief: as §1
A253 cell line = assay: Suppression of regrowth in human A253 cells at 10 nM treated for 96 hrs and measured over 10 days by SRB assay; assay type: functional, cell-based
Method in brief: (§4)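 SRB regrowth test: cells exposed 96 h to serial dilutions, chosen around IC₉₀, then fixed at once (day 0) or washed drug-free and grown in fresh medium for 2, 4, 6 or 10 days before SRB staining. Three independent experiments.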

[10] = Cytotoxicity against human NCI-H322 cells after 96 hrs by SRB assay; assay type: functional, cell-based; conditions: NCI-H322, 96 h; method in brief: as §1
NCI-H358 = assay: Cytotoxicity against human NCI-H358 cells after 96 hrs by SRB assay; assay type: functional, cell-based; conditions: NCI-H358, 96 h; method in brief: as §1
[11] = Induction of apoptosis in human WW070327 cells assessed as PARP cleavage at 1 uM after 24 hrs by Western blot analysis; assay type: cell-based; conditions: ww070327, 24 h; method in brief: as §2
MCF7 = assay: Cytotoxicity against human MCF7 cells after 96 hrs by SRB assay; assay type: functional, cell-based; conditions: MCF7, 96 h; method in brief: as §1
DLD-1 [12] = assay: Induction of apoptosis in human DLD1 cells assessed as increase in cleaved/activated form of caspase 3 at 1 uM after 24 hrs by Western blot analysis; assay type: functional, cell-based; method in brief: as §2
[13] = Cytotoxicity against human H12.1 cells after 96 hrs by SRB assay; assay type: functional, cell-based; method in brief: as §1
518A2 [14] = assay: Induction of apoptosis in human 518A2 cells assessed as PARP cleavage at 1 uM after 24 hrs by Western blot analysis; assay type: functional, cell-based; method in brief: as §2
HT-29 = assay: Cytotoxicity against human HT-29 cells after 96 hrs by SRB assay; assay type: functional, cell-based; conditions: HT-29, 96 h; method in brief: as §1
[15] = Cytotoxicity against human A253 cells after 96 hrs by SRB assay; assay type: functional, cell-based; conditions: A253, 96 h; method in brief: as §1
A549 = assay: Cytotoxicity against human A549 cells after 96 hrs by SRB assay; assay type: functional, cell-based; conditions: A549, 96 h; method in brief: as §1
8505C = assay: Cytotoxicity against human 8505C cells after 96 hrs by SRB assay; assay type: functional, cell-based; method in brief: as §1
HCT-8 = assay: Cytotoxicity against human HCT8 cells after 96 hrs by SRB assay; assay type: functional, cell-based; conditions: HCT-8, 96 h; method in brief: as §1
518A2 [16] = assay: Induction of apoptosis in human 518A2 cells assessed as increase in cleaved/activated form of caspase 3 at 1 uM after 24 hrs by Western blot analysis; assay type: functional, cell-based; method in brief: as §2
HCT-116 = assay: Cytotoxicity against human HCT116 cells after 96 hrs by SRB assay; assay type: functional, cell-based; conditions: HCT-116, 96 h; method in brief: as §1
A-427 = assay: Cytotoxicity against human A427 cells after 96 hrs by SRB assay; assay type: functional, cell-based; conditions: A-427, 96 h; method in brief: as §1
BT-474 = assay: Cytotoxicity against human BT474 cells after 96 hrs by SRB assay; assay type: functional, cell-based; conditions: BT-474, 96 h; method in brief: as §1
HL-60 [17] = assay: Induction of apoptosis in human HL60 cells assessed as processing of procaspase 9 to activated caspase 9 at 10 uM by Western blotting; assay type: functional, cell-based; conditions: TDE = time-dependent effect
Method in brief: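 HL-60 cells at 0.5 × 10⁶/mL, exposed to 10 μM (in 1% DMF/99% PBS) at 37 °C, sampled at 0, 3, 7, 24 and 30 h. Lysed in Tris/NaCl/Triton X-100 buffer pH 7.4, 60 μg protein on 12% SDS–PAGE, PVDF blot, anti-caspase-9 1:10,000, HRP secondary, chemiluminescence. Procaspase-9 (~46 kDa) and cleaved form (~35 kDa) followed.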

A-431 [18] = assay: Suppression of regrowth in human A431 cells at 10 nM treated for 96 hrs and measured over 10 days by SRB assay; assay type: functional, cell-based; method in brief: as §4
518A2 [19] = assay: Induction of apoptosis in human 518A2 cells at 10 uM after 15 hrs by TUNEL assay; assay type: functional; method in brief: as §3
A2780 [20] = assay: Cytotoxicity against human A2780 cells after 96 hrs by SRB assay; assay type: functional, cell-based; conditions: A2780, 96 h; method in brief: as §1
[21] = Cytotoxicity against human 518A2 cells after 96 hrs by SRB assay; assay type: functional, cell-based; conditions: 518A2, 96 h; method in brief: as §1
[22] = Cytotoxicity against human 1411HP cells after 96 hrs by SRB assay; assay type: functional, cell-based; method in brief: as §1
A2780 [23] = assay: Suppression of regrowth in human A2780 cells at 10 nM treated for 96 hrs and measured over 10 days by SRB assay; assay type: functional, cell-based; method in brief: as §4

Question: Which results are given for `COc1ccc(/C=C/C(=O)c2cc(OC)c(OC)c(OC)c2)cc1O`?
Answer: IC50 (SW-1736): 27.5 nM; IC50 (SW480): 102 nM; Activity (A2780 [1]): Active; Activity [2]: tde; Activity [3]: Not Active; Activity (HL-60 [4]): 40%; IC50 (FaDu): 41 nM; Activity (DLD-1 [5]): Active; IC50 (DLD-1 [6]): 32.3 nM; IC50 (A-431 [7]): 15 nM; Activity (A2780 [8]): Active; IC50 [9]: 31.4 nM; Activity (A253 cell line): Active; IC50 [10]: 39 nM; IC50 (NCI-H358): 17.1 nM; Activity [11]: Not Active; IC50 (MCF7): 22.3 nM; Activity (DLD-1 [12]): Active; IC50 [13]: 33.6 nM; Activity (518A2 [14]): Active; IC50 (HT-29): 2600 nM; IC50 [15]: 22.8 nM; IC50 (A549): 67.5 nM; IC50 (8505C): 49.7 nM; IC50 (HCT-8): 56 nM; Activity (518A2 [16]): Active; IC50 (HCT-116): 25.1 nM; IC50 (A-427): 51.2 nM; IC50 (BT-474): 193 nM; Activity (HL-60 [17]): tde; Activity (A-431 [18]): Active; Activity (518A2 [19]): 50%; IC50 (A2780 [20]): 15.6 nM; IC50 [21]: 33.6 nM; IC50 [22]: 142 nM; Activity (A2780 [23]): Active

— ChEMBL document CHEMBL1139368, “Pt(II) complexes of a combretastatin A-4 analogous chalcone: effects of conjugation on cytotoxicity, tumor specificity, and long-term tumor growth suppression” (J Med Chem, 2009)
